Compound activity (PubChem)
Most compounds without a hit are left out; they make up all but 2.4% or so of the library.
TPT1 inh – blocks Candida albicans tRNA 2'-phosphotransferase; recombinant caTPT1, FP RNA substrate dephosphorylation; AID 1962; hit rate 0.81% among 300,000; inhibition, % at 5 µM;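 active = inhibition above the mean of all tested compounds plus 3 SD, set per screening campaign, cut at about 24% in these data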;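 note: plate controls were DMSO alone for no effect and ferristatin control at 100 nM for full effect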
Rpn11 inh – Rpn11 (human) deubiquitinase inhibition | AID 588493 | hit rate 0.59% among 360,000 | inhibition, % at 20 µM | human 26S proteasome, Ub4-pepOG fluorescence polarization; 20S core pre-blocked with epoxomicin;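 active = inhibition at 20 µM, scaled to each plate's controls, above about 33%, limit read from the data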
CSN deneddyl inh – inhibitors of human CSN-mediated cullin deneddylation; hit rate 0.38% among 360,000; Q92905; inhibition, % at 12.5 µM; AID 651999; Purified CSN, SCF-Nedd8-OG deneddylation, fluorescence polarization;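 active = pattern-corrected inhibition above about 35%, with an unprinted fluorescence ratio check between 0.5 and 1.5, limit read from the data, passing the limit was not always enough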;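 note: 0% = enzyme with substrate and 100% = substrate without enzyme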
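Assay system: Purified human Csn5 enzyme expressed in HEK293T cells | Amount: Enzyme 0.24 nM | Measured by: Fluorescence polarization readout | Medium: Tris/NaCl/DTT buffer, pH 7.5 | Compound dosing: One concentration, 12.5 µM, 0.25% DMSO | Times: 90 min incubation of compound, enzyme and substrate at room temperature | Control set: no-enzyme wells high, enzyme-with-substrate wells low | Read-out: % inhibition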
Neddylation inh – cullin neddylation inhibition; P61081+Q13564; TR-FRET cullin neddylation, biochemical; inhibition, % at 25 µM; hit rate 0.58% among 360,000; AID 651699; in the data active = inhibition above about 36%
HNF4A DNA FP – change in binding of human HNF4 alpha to DNA; P41235; HNF4a-FITC DNA binding, fluorescence polarization, 1 h; activity change, % at 10 µM; hit rate 0.3% among 360,000; AID 1224865; in the data active = activity change above about 30%, passing the limit was not always enough
Rin1-Abl PPI inh – blocks binding of human Rin1 to Abl; P00519+Q13671; TR-FRET Rin1/Abl binding, biochemical; inhibition, % at 7.35 µM; hit rate 0.4% among 360,000; in the data active = inhibition above about 5%, passing the limit was not always enough
Neddyl inh conf – confirmation of human cullin neddylation inhibitors; AID 652217; calls only at 25 µM; shares compounds with Neddylation inh; TR-FRET cullin neddylation biochemical assay; hit rate 13% among 1,800; in the data active = inhibition above about 40%;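 note: neddylation substrate is the cullin 1 ring ligase complex with SKP2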
The depositor's hits bear a star; i = inactive; · = no result given; + = active, no number; ! = not confirmed by another sample.

SMILES	TPT1 inh	Rpn11 inh	CSN deneddyl inh	Neddylation inh	HNF4A DNA FP	Rin1-Abl PPI inh	Neddyl inh conf
O=Cc1ccc2oc3nc4n(c(=O)c3c(=O)c2c1)CCCS4	-4	·	45*	-17	-32	-1	·
COc1ccccc1/C=C/C(=O)c1ccc(Cl)cc1	-2	-4	6	2	8	2	·
COc1ccc(-c2cnc3c(NC(C)=O)cc(-c4cc(F)ccc4OC)cn23)cc1OC	·	1	2	44*	3	0	i
O=c1c(Cc2ccccc2)c(O)c2cccc3c4c(n1c23)CCCC4	0	-3	0	39*	-2	-2	i
Cc1csc2ncc(C(=O)NCCc3ccccc3)c(=O)n12	-2	3	6	47*	2	-5	i
O=C(NN1C(=O)c2ccc3c4c(ccc(c24)C1=O)CC3)c1ccc(Br)cc1	0	1	3	45*	2	3	i
C=CCn1c(=N)c(S(=O)(=O)c2ccc(C)c(C)c2)cc2c(=O)n3ccccc3nc21	0	-83	3	47*	2	0	i
O=C(NC1CCCCC1)C(c1ccncc1)n1c(=O)c(-c2cc3ccccc3[nH]2)nc2ccccc21 (stereo not drawn)	·	·	1	·	-1	·	·
COc1ccc(COC(=O)N/C=C/c2ccco2)cc1	21	12	0	-1	15	1	·
COc1ccc(CN(C)C(=O)c2oc3ccccc3c2CSC)cc1F	-4	9	3	-7	-2	0	·
CCOC(=O)c1cc(NCc2cccs2)ccc1N1CCOCC1	1	2	-5	46*	1	3	i
COc1cccc(/C=C/C(=O)OCC(=O)Nc2ccccc2Sc2ccccc2)c1	-1	2	1	44*	-1	-2	i
COc1cccc(C(c2c(NC(=O)c3ccccc3)sc(C)c2C)N2CCN(C)CC2)c1 (stereo not drawn)	0	-9	-6	41*	0	-6	i
CN(C)C(=O)CSc1ncccc1-c1nc2ccccc2[nH]1	1	3	9	37	-3	0	·
C/C(=N\NC(=O)c1ccc(CSc2cccc3cccnc23)cc1)C1CCCCC1	-2	-2	-6	43*	3	-1	i
NC(=O)N/N=C\c1cc(Br)ccc1O	-2	5	-2	41*	1	-2	i
CCCCCCCC[n+]1cccc(C(=O)N(CC)CC)c1	-1	-5	-1	-4	-1	4	·
O=C(COC(=O)c1cc(-c2ccc(F)cc2)nc2ccccc12)NCC1CCCO1 (stereo not drawn)	-3	-8	2	49*	-2	3	i
CC(C)NC(=O)N(C)C[C@H]1Oc2ccc(NC(=O)c3ccncc3)cc2C(=O)N([C@H](C)CO)C[C@@H]1C	·	2	0	-4	2	4	·
c1ccc2nc(N3CCN(Cc4ccc5c(c4)OCO5)CC3)cnc2c1	-3	1	-12	7	0	6	·
CCCCCCCCCCCCCCCC[n+]1cccc(C(=O)N(CC)CC)c1	1	66*!	4	-7	3	-2	·
CCOC(=O)c1[nH]c2ccc(C(=O)OC)cc2c1C(=O)OCC	0	-4	-1	39*	1	3	i
Cc1ccc2c(c1)c1c3n2CC(=C2C(=O)OC(C)(C)OC2=O)NC3CCC1 (stereo not drawn)	9	2	3	45*	2	-2	i
Cc1noc(C)c1C(=O)OCC(=O)Nc1ncc(Cl)c(C)c1Cl	·	-3	-1	10	-7	2	·
Cn1cc(/C=C2\SC(=S)N(NC(=O)c3cccc(Cl)c3)C2=O)c2ccccc21	·	·	10	-71	-26	0	·
Cn1c(=O)c2c(nc(Sc3ncnn3CC(=O)N3CCOCC3)n2C)n(C)c1=O	-5	-9	0	7	-1	-2	·
COc1cccc2c(=O)cc(C)n(CC(=O)Nc3cccc(C)c3)c12	2	1	0	44*	1	-1	i
OC1CCCN(Cc2c3ccccc3cc3ccccc23)C1 (stereo not drawn)	-2	-5	1	50*	-7	-2	+
